From PubChem
Arr AP2 block – blocks beta-arrestin peptide binding to AP2 adaptin. FITC-arrestin peptide / GST-AP2 beads, flow cytometry; AP2 beta2 appendage carries R879A mutation. AID 504490. inhibition, % at 10 µM. hit rate 0.31% among 340,000;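 active means inhibition above a set limit, near 3 SD of compounds lacking own fluorescence, cut at about 54% in these data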;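 further: plate controls were DMSO wells for no effect and 5 µM unlabelled arrestin peptide for full effect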
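Test system: GST-tagged AP2 beta2-adaptin appendage (R879A) on 4 µm glutathione beads; also added: fluorescein-tagged arrestin peptide at 50 nM final; timing: 12 min plus 1 h, RT; signal: flow cytometry, FL1 (488/535 nm); read-out: percent drop in bead-associated FITC signal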
procasp3 activ – activators of human procaspase-3. recombinant procaspase-3 D3A, Ac-DEVD-pNA absorbance 405 nm. activation, % at 8.5 µM. hit rate 0.11% among 330,000. AID 463141;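 active means activation above the mean of all tested compounds plus 3 SD, cut at about 21% in these data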;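 further: 0% = DMSO alone and 100% = DMSO wells spiked with extra 5 µM PC-3 D3A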
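Assay system – Procaspase-3 D3A mutant · Benchmarks – DMSO low control, extra-enzyme high control · Technique – 405 nm absorbance of p-nitroaniline, reads at 0 and 120 min · Doses – 8.5 µM nominal · Measure – % activation between DMSO and enzyme-spiked controls · Also added – Ac-DEVD-pNA chromogenic peptide substrate · Schedule – 1 h compound preincubation, 2 h substrate hydrolysis at 25 °C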
PLC-gamma1 inh – PLC-gamma1 (human) inhibition, primary screen; P19174; purified PLC-gamma1, fluorogenic substrate, fluorescence; inhibition, % at 12.2 µM; hit rate 0.84% among 370,000; in the data active means inhibition above about 9.5%
proCasp7 act – counter-screen for procaspase-3 activators: activators of human procaspase-7; P55210; activation, % at 8.5 µM; hit rate 0.093% among 330,000; AID 463210; recombinant procaspase-7, Ac-DEVD-pNA absorbance 405 nm; D23A/D198A/D206A triple mutant, cannot self-cleave; scale: DMSO 0, 5 µM enzyme 100;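 active means percent activation above the screen-wide mean plus 3 SD, cut at about 25% in these data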
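System: Uncleavable procaspase-7 mutant enzyme; Amount: 2 µM procaspase-7 mutant as dispensed; Schedule: 1 h compound preincubation, 2 h substrate cleavage, 25 °C; Measured by: 405 nm absorbance of p-nitroaniline; Evaluation: percent activation from buffer-corrected 0–120 min absorbance change; Control set: low DMSO alone, high DMSO plus 5 µM PC-7.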
HGIII-sPLA2 inh – Blocks human group III sPLA2 activity; hit rate 0.56% among 370,000; AID 743126; Q9NZ20; QFRET BODIPY PC-A2 liposome hydrolysis, fluorescence; inhibition, % at 12.2 µM;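 active means inhibition above mean plus 3 SD of compounds lying within the high and low control bounds, cut at about 19% in these data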;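 further: 0% = median of test compound wells and 100% = no enzyme DMSO wells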
PLC-beta3 inh – inhibitors of human phospholipase C beta3. Q01970. Purified PLC-beta3, fluorogenic substrate, fluorescence. inhibition, % at 12.2 µM. hit rate 0.18% among 370,000. AID 720704; in the data active means inhibition above about 11%;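 further: 0% = median of compound wells on plate and 100% = full blocker control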
Arr-AP2 CP1 – human beta-arrestin and AP2 interaction inhibition, cherry pick. shares compounds with Arr AP2 block. GST-AP2 beads, FITC arrestin peptide binding, flow cytometry; GST-fused beta2-adaptin appendage, R879A mutant. inhibition, % at 10 µM. hit rate 2% among 1,300;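 active means inhibition above a set limit, roughly 3 SD of non-fluorescent compound noise, cut at about 38% in these data; inactive means inhibition at or below that limit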;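 further: loss of bead fluorescence from 50 nM FITC arrestin peptide bound to appendage; 0% = negative control wells and 100% = excess unlabelled arrestin peptide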
GST-FITC bead – disrupts GST binding to glutathione beads, arrestin-AP2 artifact; hit rate 2% among 1,300; inhibition, % at 10 µM; GST-fluorescein binding to GSH beads, fluorescence, counter-screen; shares compounds with Arr AP2 block;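 active means inhibition above 50%, about 3 SD of the inhibition seen with non-fluorescent compounds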;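 further: fluorescein maleimide labelled GST captured on 4 micron glutathione beads; higher means more loss of bead fluorescence from quenching or blocked binding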
Active calls of the source: *. Rows were chosen to be rich in hits. Some 1.9% of all compounds tested hit in one or more screens of this group.

Results for O=C(CSc1nnnn1-c1ccccc1)Nc1ccc(N2CCOCC2)cc1 ?
Arr AP2 block: 27; procasp3 activ: -4; PLC-gamma1 inh: 3; proCasp7 act: 5; HGIII-sPLA2 inh: -2; PLC-beta3 inh: 3

Results for O=C(Oc1cccc(C(=S)N2CCCCC2)c1)c1ccccc1 ?
Arr AP2 block: 56*; procasp3 activ: 1; PLC-gamma1 inh: 4; proCasp7 act: 15; HGIII-sPLA2 inh: -4; PLC-beta3 inh: -8; Arr-AP2 CP1: -1; GST-FITC bead: -1

How did CCNC(=S)N/N=C/c1sc(N2CCCCC2)nc1-c1cccs1 do in these assays?
Arr AP2 block: 106*; procasp3 activ: -2; PLC-gamma1 inh: -21; proCasp7 act: 18; HGIII-sPLA2 inh: 2; PLC-beta3 inh: -25; Arr-AP2 CP1: 0; GST-FITC bead: -3

What do the screens show for `O=C(C(=O)N1CCN(C(=O)c2cc(C(F)(F)F)cc(C(F)(F)F)c2)CC1)c1cccc(C(F)(F)F)c1`?
PLC-gamma1 inh: -1; HGIII-sPLA2 inh: 2; PLC-beta3 inh: 2

How did Nc1ccc2c(c1)C(=O)CCC2 do in these assays?
PLC-gamma1 inh: -43; HGIII-sPLA2 inh: -1; PLC-beta3 inh: -50

Results for CC(/C=N/NC(=O)CSc1nnc(SCc2ccc(C)cc2)s1)=C\c1ccco1 ?
PLC-gamma1 inh: -2; HGIII-sPLA2 inh: -20; PLC-beta3 inh: -5

How did Cc1onc(-c2ccccc2Cl)c1C(=O)NCC1CCCO1 (stereo not drawn) do in these assays?
Arr AP2 block: 21; procasp3 activ: 1; PLC-gamma1 inh: 3; proCasp7 act: 8; HGIII-sPLA2 inh: 5; PLC-beta3 inh: 2

What do the screens show for `COc1cc(OC)cc(C(=O)NCC(=O)OCc2nc3ccccc3s2)c1`?
Arr AP2 block: 55*; procasp3 activ: 5; PLC-gamma1 inh: -3; proCasp7 act: 5; HGIII-sPLA2 inh: 3; PLC-beta3 inh: -11; Arr-AP2 CP1: 1; GST-FITC bead: 5

How did O=C(CC[C@H]1O[C@@H](n2cnc3c(NC(=O)c4ccccc4)ncnc32)[C@H](O)[C@@H]1O)NCc1cccc2ccccc12 do in these assays?
PLC-gamma1 inh: -1; HGIII-sPLA2 inh: 0; PLC-beta3 inh: 2

What do the screens show for `COc1ccc(C(=O)NC2CCC(O)CC2)cc1S(=O)(=O)NCc1ccc(Cl)cc1` (stereo not drawn)?
Arr AP2 block: 80*; procasp3 activ: 2; PLC-gamma1 inh: -2; proCasp7 act: -7; HGIII-sPLA2 inh: 10; PLC-beta3 inh: -2; Arr-AP2 CP1: -1; GST-FITC bead: -8

How did O=C(NC1CCCCC1)N1CCN(CCc2ccccc2)CC1 do in these assays?
Arr AP2 block: 54*; procasp3 activ: 5; PLC-gamma1 inh: 2; proCasp7 act: 3; HGIII-sPLA2 inh: 4; PLC-beta3 inh: 2; Arr-AP2 CP1: -2; GST-FITC bead: -2

How did Cc1ccnn1CCC(=O)N1CCCC(Nc2ccc(F)c(F)c2)C1 (stereo not drawn) do in these assays?
Arr AP2 block: 67*; procasp3 activ: 0; PLC-gamma1 inh: 2; proCasp7 act: 4; HGIII-sPLA2 inh: 8; PLC-beta3 inh: -12; Arr-AP2 CP1: 6; GST-FITC bead: -2

Results for Cc1csc(NC(=O)[C@@H]2CCCN2C(=O)c2cccs2)n1 ?
Arr AP2 block: 42; procasp3 activ: 3; PLC-gamma1 inh: -1; proCasp7 act: 4; HGIII-sPLA2 inh: -4; PLC-beta3 inh: -4

How did c1ccc2c(c1)c1ccccc1n2CN1CCOCC1 do in these assays?
Arr AP2 block: 83*; procasp3 activ: -8; PLC-gamma1 inh: 0; proCasp7 act: 9; HGIII-sPLA2 inh: -8; PLC-beta3 inh: 0; Arr-AP2 CP1: -1; GST-FITC bead: -9
